# Laboratory results taken from ChEMBL document CHEMBL3739301, “Design, synthesis and biological evaluation of tricyclic diterpene derivatives as novel neuroprotective agents against ischemic brain injury” (Eur J Med Chem, 2015).
# Active and inactive are the calls of the source. No cut-off for these calls is given here.
# Assays:
# [1] = Neuroprotective activity against nutrient deprivation-induced neuronal cell death in Sprague-Dawley rat CGN cells at 10 uM preincubated for 24 hrs followed by induction of nutrient deprivation measured after 24 hrs relative to control; type: functional
# Method in brief: (§1)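 Primary rat cerebellar granule neurons (8-day-old Sprague-Dawley pups, DIV 6-8) pretreated 24 h with compound (0.1% DMSO final), then deprived of B27 serum substitute for 24 h. MTT viability (0.5 mg/ml, 4 h) read at 570 nm against control = 100%; neuroprotection percentage derived from the basal deprived value; mean ± SD, n = 3.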
# [2] = Neuroprotective activity against oxygen-glucose deprivation-induced neuronal cell death in Sprague-Dawley rat CGN cells assessed as cell viability at 10 uM preincubated for 24 hrs followed by induction of oxygen-glucose deprivation measured after 24 hrs by MTT assay (reference value: 48.7%); type: functional; conditions: read-out: Activity
# [3] = Neuroprotective activity against oxygen-glucose deprivation-induced neuronal cell death in Sprague-Dawley rat CGN cells at 10 uM preincubated for 24 hrs followed by induction of oxygen-glucose deprivation measured after 24 hrs relative to control; type: functional
# [4] = Neuroprotective activity against oxygen-glucose deprivation-induced neuronal cell death in Sprague-Dawley rat CGN cells assessed as cell viability at 1 uM preincubated for 24 hrs followed by induction of oxygen-glucose deprivation measured after 24 hrs by MTT assay (reference value: 48.7%); type: functional; conditions: read-out: Activity
# [5] = Neuroprotective activity in Sprague-Dawley rat CGN cells assessed as upregulation of HO-1 expression after 24 hrs by Western blot analysis; type: functional, cell-based
# Method in brief: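 Primary granule neurons treated with a concentration series for 24 h, lysed in RIPA buffer, protein by BCA. Separated on 15% SDS-PAGE, transferred to PVDF, blocked in 5% BSA. Primary antibody overnight at 4 °C, secondary 30 min at room temperature; chemiluminescent detection. HO-1 quantified by densitometry normalized to β-actin. n = 3, mean ± SD.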
# neuronal [6] = experiment: Neuroprotective activity against glutamate-induced neuronal cell death in Sprague-Dawley rat CGN cells assessed as increase in cell viability preincubated for 24 hrs followed by glutamate challenge measured after 24 hrs by MTT assay; type: functional, cell-based
# [7] = Cytotoxicity against Sprague-Dawley rat CGN cells at <10 uM after 72 hrs by MTT assay; type: cell-based
# Method in brief: (§2)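 Primary cerebellar granule neurons from 8-day SD rat pups; cytosine arabinoside […] added at 24 h, used at DIV 6–8. Cells exposed to a concentration series for 72 h, 0.1% DMSO final. Viability by MTT (0.5 mg/ml, 4 h, 37 °C); formazan dissolved in DMSO, OD 570 nm. n = 3, mean ± SD.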
# [8] = Neuroprotective activity against glutamate-induced neuronal cell death in Sprague-Dawley rat CGN cells assessed as cell viability at 10 uM preincubated for 24 hrs followed by glutamate challenge measured after 24 hrs by MTT assay (reference value: 40.4%); type: functional; conditions: read-out: Activity
# neuronal [9] = experiment: Neuroprotective activity against glutamate-induced neuronal cell death in Sprague-Dawley rat CGN cells assessed as increase in GSH level at 10 uM preincubated for 24 hrs followed by glutamate challenge measured after 24 hrs; type: functional, cell-based
# Method in brief: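 Granule neurons pretreated 24 h with […] compound, then […] for 24 h. Lysed in buffer containing protease inhibitor cocktail; protein determined by BCA. SOD activity and GSH level measured with commercial kits. n = 3, mean ± SD.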
# neuronal [10] = experiment: Neuroprotective activity against glutamate-induced neuronal cell death in Sprague-Dawley rat CGN cells assessed as increase in SOD level at 10 uM preincubated for 24 hrs followed by glutamate challenge measured after 24 hrs; type: functional, cell-based
# [11] = Neuroprotective activity against glutamate-induced neuronal cell death in Sprague-Dawley rat CGN cells at 10 uM preincubated for 24 hrs followed by glutamate challenge measured after 24 hrs relative to control; type: functional
# [12] = Cytotoxicity against Sprague-Dawley rat CGN cells at 50 to 100 uM after 72 hrs by MTT assay; type: cell-based; method in brief: as §2
# [13] = Neuroprotective activity against nutrient deprivation-induced neuronal cell death in Sprague-Dawley rat CGN cells assessed as cell viability at […] preincubated for 24 hrs followed by induction of nutrient deprivation measured after 24 hrs by MTT assay (reference value: 44.1%); type: functional; conditions: read-out: Activity
# Method in brief: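 Cerebellar granule neurons pretreated 24 h with 1 or […] compound (0.1% DMSO), then kept without B27 supplement for 24 h. Viability by MTT (0.5 mg/ml, 4 h, OD 570 nm) against non-deprived control (100%); neuroprotection % from basal value. n = 3, mean ± SD.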
# [14] = Neuroprotective activity against nutrient deprivation-induced neuronal cell death in Sprague-Dawley rat CGN cells at […] preincubated for 24 hrs followed by induction of nutrient deprivation measured after 24 hrs relative to control; type: functional; method in brief: as §1
# [15] = Permeability of the compound at 25 ug/ml after 18 hrs by PAMPA assay; type: ADME; conditions: read-out: permeability
# Rattus norvegicus [16] = experiment: Antioxidant activity in Sprague-Dawley rat transient middle cerebral artery occlusion model assessed as […] in GSH level in ipsilateral cortex at 3 mg/kg, iv measured at 24 hrs post middle cerebral artery occlusion; type: functional, organism-based
# Method in brief: (§3)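 Rat tMCAO: 2 h suture occlusion, then reperfusion. Dosing iv at 2, 4 and 6 h after onset, 10 mg/kg (DMSO) or 3 mg/kg (saline). At 24 h the ipsilateral cortex was lysed in RIPA buffer and protein quantified by BCA. GSH concentration and SOD activity were then measured with commercial kits.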
# Rattus norvegicus [17] = experiment: Anti-ischemic activity in Sprague-Dawley rat transient middle cerebral artery occlusion model assessed as reduction in infarct volume at 3 mg/kg, iv administered for 2 to 6 hrs post middle cerebral artery occlusion measured at 24 hrs by TTC staining-based morphometric analysis; type: organism-based; conditions: in vivo
# Method in brief: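 Male Sprague-Dawley rats (260-280 g), middle cerebral artery occluded 2 h by intraluminal nylon monofilament, then reperfused; body temperature held at 37 C. Drug given iv at 2, 4 and 6 h after ischemia onset (test agent in DMSO, edaravone in saline; vehicle controls). Neurological scoring at 24 h; 2 mm coronal slices stained with 2% TTC 20 min at 37 C, formalin-fixed; infarct volume by morphometry; n = 8-12.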
# [18] = Neuroprotective activity against glutamate-induced neuronal cell death in Sprague-Dawley rat CGN cells assessed as cell viability at 50 uM preincubated for 24 hrs followed by glutamate challenge measured after 24 hrs by MTT assay (reference value: 40.4%); type: functional; conditions: read-out: Activity
# Rattus norvegicus [19] = experiment: Anti-ischemic activity in Sprague-Dawley rat transient middle cerebral artery occlusion model assessed as reduction in neurological deficit at 3 mg/kg, iv administered for 2 to 6 hrs post middle cerebral artery occlusion measured at 24 hrs; type: functional, organism-based
# Method in brief: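 Male SD rats (260–280 g); intraluminal nylon suture (~0.26 mm, round tip) occluded MCA for 2 h, then withdrawn for reperfusion, body temperature held at 37 °C. Given iv at 2, 4 and 6 h after ischemia onset; 10 mg/kg in DMSO or 3 mg/kg in saline; DMSO or saline vehicle controls. Neurological score at 24 h after MCAO; n = 8–12, mean ± SD.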
# [20] = Neuroprotective activity against oxygen-glucose deprivation-induced neuronal cell death in Sprague-Dawley rat CGN cells assessed as cell viability at 50 uM preincubated for 24 hrs followed by induction of oxygen-glucose deprivation measured after 24 hrs by MTT assay (reference value: 48.7%); type: functional; conditions: read-out: Activity
# Rattus norvegicus [21] = experiment: Antioxidant activity in Sprague-Dawley rat transient middle cerebral artery occlusion model assessed as […] in SOD level in ipsilateral cortex at 3 mg/kg, iv measured at 24 hrs post middle cerebral artery occlusion; type: functional, organism-based; method in brief: as §3
# [22] = Neuroprotective activity against oxygen-glucose deprivation-induced neuronal cell death in Sprague-Dawley rat CGN cells at 50 uM preincubated for 24 hrs followed by induction of oxygen-glucose deprivation measured after 24 hrs relative to control; type: functional
# [23] = Neuroprotective activity against glutamate-induced neuronal cell death in Sprague-Dawley rat CGN cells at 50 uM preincubated for 24 hrs followed by glutamate challenge measured after 24 hrs relative to control; type: functional
smiles,measurement,setting,value
COc1cc2c(cc1C(C)=O)CC[C@H]1C(C)(C)[C@@H](O)CC[C@]21C,Activity,[1],19.5%
same,viability at 10 µM,[2],74.5%
same,Activity,[3],50.3%
same,viability at 1 µM,[4],51.1%
same,Activity,[5],Dose-dependent effect
same,Activity,neuronal [6],Dose-dependent effect
same,Activity,[7],Non-toxic
same,viability at 10 µM,[8],85.2%
same,Activity,neuronal [9],Active
same,Activity,neuronal [10],Active
same,Activity,[11],75.2%
same,Activity,[12],Toxic
COc1cc2c(cc1C(=O)N1CCCCC1)CC[C@H]1C(C)(C)[C@@H](O)CC[C@]21C,viability at 10 µM,[8],79.1%
same,Activity,[11],64.9%
CC(=O)N[C@@H](CS)C(=O)O [ACETYLCYSTEINE],viability,[13],53.7%
same,Activity,[14],17.2%
CCC(=O)c1cc2c(cc1OC)[C@@]1(C)CC[C@H](O)C(C)(C)[C@@H]1CC2,viability at 10 µM,[8],63.2%
same,Activity,[11],38.3%
COC(=O)c1cc2c(cc1OC)[C@@]1(C)CC[C@H](O)C(C)(C)[C@@H]1CC2,Activity,[1],13.6%
same,viability at 10 µM,[2],68.4%
same,Activity,[3],38.4%
same,viability at 1 µM,[4],43.9%
same,Activity,neuronal [6],Dose-dependent effect
same,Activity,[7],Non-toxic
same,viability at 10 µM,[8],72.4%
same,Activity,[11],53.7%
COc1cc2c(cc1C(=O)N(C)C)CC[C@H]1C(C)(C)[C@@H](O)CC[C@]21C,viability at 10 µM,[8],70.7%
same,Activity,[11],50.8%
COc1cc2c(cc1CO)CC[C@H]1C(C)(C)[C@@H](O)CC[C@]21C,viability at 10 µM,[8],64.4%
same,Activity,[11],40.3%
CCCCCCCC(=O)c1cc2c(cc1OC)[C@@]1(C)CC[C@H](O)C(C)(C)[C@@H]1CC2,viability at 10 µM,[8],40.5%
COc1cc2c(cc1C(C)=O)CC[C@H]1C(C)(C)[C@@H](OC(C)=O)CC[C@]21C,Activity,[1],6%
same,viability at 10 µM,[2],60%
same,Activity,[3],22%
same,viability at 1 µM,[4],50%
same,Activity,neuronal [6],Dose-dependent effect
same,Activity,[7],Non-toxic
same,viability at 10 µM,[8],80.4%
same,Activity,[11],67.1%
same,Activity,[12],Toxic
COc1cc2c(cc1C(=O)NCC(=O)O)CC[C@H]1C(C)(C)[C@@H](O)CC[C@]21C,viability at 10 µM,[8],57.1%
same,Activity,[11],28%
CCNC(=O)c1cc2c(cc1OC)[C@@]1(C)CC[C@H](O)C(C)(C)[C@@H]1CC2,viability at 10 µM,[8],78.2%
same,Activity,[11],63.4%
COc1cc2c(cc1C(=O)C(C)C)CC[C@H]1C(C)(C)[C@@H](O)CC[C@]21C,viability at 10 µM,[8],38.8%
CNC(=O)c1cc2c(cc1OC)[C@@]1(C)CC[C@H](O)C(C)(C)[C@@H]1CC2,viability at 10 µM,[8],77.3%
same,Activity,[11],61.9%
CCOC(=O)c1cc2c(cc1OC)[C@@]1(C)CC[C@H](O)C(C)(C)[C@@H]1CC2,viability at 10 µM,[8],73.1%
same,Activity,[11],54.9%
COc1cc2c(cc1C(C)=O)CC[C@H]1C(C)(C)C(=O)CC[C@]21C,viability at 10 µM,[8],69.7%
same,Activity,[11],49.2%
COc1cc2c(cc1C(=O)O)CC[C@H]1C(C)(C)[C@@H](O)CC[C@]21C,viability at 10 µM,[8],54%
same,Activity,[11],22.8%
COc1cc2c(cc1C(C)=O)CC[C@H]1C(C)(C)[C@@H](OC(=O)C(F)(F)F)CC[C@]21C,Activity,[1],5%
same,viability at 10 µM,[2],60.5%
same,Activity,[3],23%
same,viability at 1 µM,[4],48.2%
same,Activity,neuronal [6],Dose-dependent effect
same,Activity,[7],Non-toxic
same,viability at 10 µM,[8],81%
same,"Papp at 18 h, 25 ug/ml",[15],73.1 nm/s
same,Activity,[11],68.1%
CCCCOC(=O)c1cc2c(cc1OC)[C@@]1(C)CC[C@H](O)C(C)(C)[C@@H]1CC2,viability at 10 µM,[8],71%
same,Activity,[11],51.3%
CC(=O)c1cc2c(cc1O)[C@@]1(C)CC[C@H](O)C(C)(C)[C@@H]1CC2,viability at 10 µM,[8],77.1%
same,Activity,[11],61.6%
COCCC(=O)c1cc2c(cc1OC)[C@@]1(C)CC[C@H](O)C(C)(C)[C@@H]1CC2,viability at 10 µM,[8],71.5%
same,Activity,[11],52.2%
C#CCNC(=O)c1cc2c(cc1OC)[C@@]1(C)CC[C@H](O)C(C)(C)[C@@H]1CC2,Activity,[1],17%
same,viability at 10 µM,[2],67.8%
same,Activity,[3],37.2%
same,viability at 1 µM,[4],59.7%
same,Activity,neuronal [6],Dose-dependent effect
same,Activity,[7],Non-toxic
same,viability at 10 µM,[8],81.7%
same,Activity,[11],69.3%
same,Activity,[12],Toxic
CC1=NN(c2ccccc2)C(=O)C1 [EDARAVONE],Activity,Rattus norvegicus [16],Active
same,Activity,Rattus norvegicus [17],Active
same,viability at 50 µM,[18],86.7%
same,Activity,Rattus norvegicus [19],Active
same,viability at 50 µM,[20],85.8%
same,Activity,Rattus norvegicus [21],Active
same,Activity,[22],72.3%
same,Activity,[23],77.7%
